Measured values taken from PMC3523390 (Molecular pharmacology, 2010).
Read-outs that look alike come from different tables or passages of the source.

What was measured:
Mouse PPARγ = target: T1, Mouse PPARγ (Mus musculus, UniProt P37238); assay: PPAR luciferase reporter gene transactivation in HEK-293 cells; format: cell-based; conditions: for Mouse PPARγ Maximal Fold Activation: fold induction vs DMSO
T1 sequence (P37238 1-505): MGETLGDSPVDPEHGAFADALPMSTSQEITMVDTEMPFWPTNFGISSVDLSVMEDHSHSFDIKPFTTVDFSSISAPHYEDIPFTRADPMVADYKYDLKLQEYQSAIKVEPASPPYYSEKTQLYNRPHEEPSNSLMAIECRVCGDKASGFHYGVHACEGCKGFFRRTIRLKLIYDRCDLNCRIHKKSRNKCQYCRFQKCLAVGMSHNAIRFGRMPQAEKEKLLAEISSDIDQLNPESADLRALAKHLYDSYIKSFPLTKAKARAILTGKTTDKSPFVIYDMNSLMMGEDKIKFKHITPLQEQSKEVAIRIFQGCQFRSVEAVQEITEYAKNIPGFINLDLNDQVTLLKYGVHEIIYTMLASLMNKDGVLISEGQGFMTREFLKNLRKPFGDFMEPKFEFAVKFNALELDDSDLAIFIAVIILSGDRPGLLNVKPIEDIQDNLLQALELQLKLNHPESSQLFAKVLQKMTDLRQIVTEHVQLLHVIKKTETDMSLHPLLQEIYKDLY

hPPARγ LBD [1] = target: T2, hPPARγ LBD (Homo sapiens, UniProt P37231); assay: LanthaScreen TR-FRET PPARγ competitive ligand binding assay; conditions: for Ki: hPPARγ LBD, displacement of Fluormone Pan-PPAR Green, Cheng-Prusoff
T2 sequence (P37231 238-503 limits assumed): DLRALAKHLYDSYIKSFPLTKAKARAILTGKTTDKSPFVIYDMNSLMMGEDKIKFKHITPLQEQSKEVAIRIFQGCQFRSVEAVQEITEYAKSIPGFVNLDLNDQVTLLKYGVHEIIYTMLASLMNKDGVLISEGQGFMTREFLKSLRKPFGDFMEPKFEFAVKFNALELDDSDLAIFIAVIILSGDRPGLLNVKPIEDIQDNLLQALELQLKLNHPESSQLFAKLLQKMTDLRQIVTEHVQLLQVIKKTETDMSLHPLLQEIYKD

hPPARγ = target: T3, hPPARγ (Homo sapiens, UniProt P37231); assay: PPAR luciferase reporter gene transactivation in HEK-293 cells; format: cell-based; conditions: for hPPARγ Maximal Fold Activation / EC50: HEK-293, 18 h, N.D. = not detected up to 100 μM; for hPPARγ Maximal Fold Activation: fold induction vs DMSO; for concentration to reach saturation response (maximal activation): hPPARγ luciferase reporter, HEK-293; for EC50: read-out: hPPARγ EC50
T3 sequence (P37231 1-477 isoform P37231-2): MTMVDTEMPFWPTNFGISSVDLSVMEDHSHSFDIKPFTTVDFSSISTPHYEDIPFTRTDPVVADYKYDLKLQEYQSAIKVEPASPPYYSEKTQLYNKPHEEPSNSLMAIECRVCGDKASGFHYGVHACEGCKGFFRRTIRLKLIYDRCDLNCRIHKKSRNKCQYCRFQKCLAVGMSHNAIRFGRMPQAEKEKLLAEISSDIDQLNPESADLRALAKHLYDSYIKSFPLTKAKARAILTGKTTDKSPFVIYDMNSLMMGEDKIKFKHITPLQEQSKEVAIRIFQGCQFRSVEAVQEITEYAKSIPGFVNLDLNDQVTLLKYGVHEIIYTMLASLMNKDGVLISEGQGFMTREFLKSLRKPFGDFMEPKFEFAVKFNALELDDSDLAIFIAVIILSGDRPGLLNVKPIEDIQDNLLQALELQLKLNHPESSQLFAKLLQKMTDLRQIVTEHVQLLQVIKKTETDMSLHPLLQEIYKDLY

3T3-L1 preadipocytes = assay: 3T3-L1 adipocyte differentiation; format: cell-based, rodent; conditions: 10 μM compound, 7 to 8 days
Summary of the method: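 Mouse 3T3-L1 preadipocytes grown in DMEM with 10% calf serum to confluence (day −2), held 2 more days, then switched at day 0 to DMEM with 10% FCS, 1 μg/ml insulin and test compound (DMSO ≤0.1% final). Medium renewed every 2 days to day 7–8. Cells formalin-fixed 1 h, Oil Red O-stained 10 min, photographed; bound dye eluted in isopropanol, read at 550 nm.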

[2] = system: 3T3-L1 cells and C3H10T1/2 cells; conditions: ref Choi et al., 2009; cited from earlier work
[3] = system: type 2 diabetic Goto-Kakizaki rats; conditions: ref Sohn et al., 2007; cited from earlier work
hPPARγ LBD [4] = target: T2, hPPARγ LBD; assay: LanthaScreen TR-FRET PPARγ coactivator; format: biochemical; conditions: 1 h incubation, 520 nm/495 nm ratio
hPPARα = target: T4, hPPARα (Homo sapiens, UniProt Q07869); assay: PPAR luciferase reporter gene transactivation in HEK-293 cells; format: cell-based; conditions: HEK-293, 18 h, fold induction vs DMSO; N.D. = not detected up to 100 μM
T4 sequence (Q07869 1-468): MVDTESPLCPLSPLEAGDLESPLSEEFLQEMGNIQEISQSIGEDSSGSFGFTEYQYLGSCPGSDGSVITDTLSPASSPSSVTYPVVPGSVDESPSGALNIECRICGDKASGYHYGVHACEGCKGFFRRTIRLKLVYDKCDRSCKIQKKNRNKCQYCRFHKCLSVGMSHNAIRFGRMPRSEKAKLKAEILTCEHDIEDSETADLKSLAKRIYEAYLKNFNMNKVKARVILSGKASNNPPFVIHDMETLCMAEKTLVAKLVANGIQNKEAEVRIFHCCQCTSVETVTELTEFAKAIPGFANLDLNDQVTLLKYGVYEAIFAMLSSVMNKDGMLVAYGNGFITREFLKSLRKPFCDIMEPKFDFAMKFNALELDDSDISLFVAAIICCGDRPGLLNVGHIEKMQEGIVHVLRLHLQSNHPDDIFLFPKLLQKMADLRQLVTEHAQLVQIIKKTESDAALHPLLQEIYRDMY

[5] = HEK-293, 18 h, N.D. = not detected up to 100 μM
[6] = read-out: Mouse PPARγ EC50, HEK-293, 18 h, N.D. = not detected up to 100 μM

Row | SMILES | Mouse PPARγ Maximal Fold Activation (Mouse PPARγ; [5]) | EC50 (Mouse PPARγ; [6]) | Ki (hPPARγ LBD [1]) | hPPARγ Maximal Fold Activation (hPPARγ) | concentration to reach saturation response (maximal activation) (hPPARγ) | EC50 (hPPARγ) | adipogenic activity (differentiation to adipocytes, Oil Red O) (3T3-L1 preadipocytes) | also measured
1 | C=CCc1cc(OC)c(O)c(-c2cc(CC=C)cc(OC)c2O)c1 [Compound 1, dieugenol] | 2.93 | 930 nM | 240 nM | 3.58 | approximately 1 μM | 620 nM | induced 3T3-L1 preadipocyte differentiation | –
2 | CCCc1cc(OC)c(O)c(-c2cc(CCC)cc(OC)c2O)c1 [Compound 2, tetrahydrodieugenol] | 2.98 | 380 nM | 320 nM | 3.34 | approximately 1 μM | 330 nM | induced 3T3-L1 preadipocyte differentiation | –
3 | C=CCc1ccc(O)c(-c2cc(CC=C)ccc2O)c1 [Compound 3, magnolol] | – | – | – | – | – | – | induced 3T3-L1 preadipocyte differentiation | adipocyte differentiation [2]: enhances adipocyte differentiation; EC50 (Mouse PPARγ): 1140 nM; fasting blood glucose [3]: decreased; plasma insulin levels [3]: decreased
4 | C=CCc1ccc(O)c(OC)c1 [Compound 4, eugenol, reference compound] | – | – | – | – | – | – | no adipogenic activity | TRAP220/DRIP-2 coactivator peptide recruitment to the PPARγ LBD (hPPARγ LBD [4]): not active; binding to the hPPARγ LBD (hPPARγ LBD [1]; test concentrations up to 100 μM): did not bind to the receptor at all
5 | CC(C)(Sc1ccc(CCN(CCCCC2CCCCC2)C(=O)NC2CCCCC2)cc1)C(=O)O [GW7647] | – | – | – | – | – | – | – | hPPARα Maximal Fold Activation (hPPARα): 3.09
